In ChEMBL document CHEMBL1149561, “Synthesis of benzothiazole semicarbazones as novel anticonvulsants--the role of hydrophobic domain” (Bioorg Med Chem Lett, 2007):

What was measured:
Mus musculus [1] = test: Anticonvulsant activity in Swiss Albino mouse at 30 mg/kg after 0.5 hrs by MES screen test; type: functional
Method in brief: (§1)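 Swiss albino mice (25–30 g) given 30 mg/kg i.p. Maximal electroshock (MES) seizure test run 0.5 and 4 h after dosing. Activity read out as % of animals protected. Phenytoin at 30 mg/kg i.p. served as standard.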

Mus musculus [2] = test: Anticonvulsant activity in swiss Albino mouse at 30 mg/kg after 4 hrs by MES screen test; type: functional; method in brief: as §1
Mus musculus [3] = test: Neurotoxicity in Swiss Albino mouse at 30 mg/kg after 4 hrs by rotarod test; type: toxicity, organism-based; parameters: dose 30 mg/kg; conditions: in vivo
Method in brief: (§2)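 Swiss albino mice received 30 mg/kg i.p. Motor impairment scored on the rotarod 0.5 and 4 h after dosing. Results given as number of animals showing toxicity over number tested.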

Mus musculus [4] = test: Neurotoxicity in Swiss Albino mouse at 30 mg/kg after 0.5 hrs by rotarod test; type: toxicity, organism-based; parameters: dose 30 mg/kg; conditions: in vivo; method in brief: as §2
[5] = Lipophilicity, log P of the compound; type: physicochemical; conditions: octanol/water

SMILES | Activity (Mus musculus [1]) [%] | Activity (Mus musculus [2]) [%] | Activity (Mus musculus [3]) | Activity (Mus musculus [4]) | logP [5]
COc1ccc(/C(C)=N/NC(=O)Nc2nc3ccc(C)cc3s2)cc1 | 83.3 | 83.3 | Not Active | Not Active | 
COc1ccc2nc(NC(=O)N/N=C(\C)c3ccc(O)cc3)sc2c1 | 66.6 | 50 |  |  | 
COc1ccc(/C(C)=N/NC(=O)Nc2nc3ccc(OC)cc3s2)cc1 | 83.3 | 83.3 | Not Active | Not Active | 
C/C(=N\NC(=O)Nc1nc2ccc(Cl)cc2s1)c1ccc(O)cc1 | 50 | 50 |  |  | 
C/C(=N\NC(=O)Nc1nc2ccc(C)cc2s1)c1ccc(O)cc1 | 66.6 | 66.6 |  |  | 
COc1ccc2nc(NC(=O)N/N=C(\C)c3ccccc3)sc2c1 | 83.3 | 66.6 | Not Active | Not Active | 
COc1ccc(/C(C)=N/NC(=O)Nc2nc3ccc(Cl)cc3s2)cc1 | 66.6 | 66.6 |  |  | 
C/C(=N\NC(=O)Nc1nc2ccc(C)cc2s1)c1ccccc1 | 33.3 | 33.3 |  |  | 
C/C(=N\NC(=O)Nc1nc2ccc(C)cc2s1)c1ccc([N+](=O)[O-])cc1 | 100 | 100 | Not Active | Not Active | 3.22
COc1ccc2nc(NC(=O)NN=C(c3ccccc3)c3ccccc3)sc2c1 | 100 | 100 | Not Active | Not Active | 
O=C(NN=C(c1ccccc1)c1ccccc1)Nc1nc2ccc(Cl)cc2s1 | 50 | 33.3 |  |  | 
Cc1ccc2nc(NC(=O)NN=C(c3ccccc3)c3ccccc3)sc2c1 | 33.3 | 33.3 |  |  | 
C/C(=N\NC(=O)Nc1nc2ccc(Cl)cc2s1)c1ccccc1 | 100 | 83.3 | Not Active | Not Active | 3.12
C/C(=N\NC(=O)Nc1nc2ccc(Cl)cc2s1)c1ccc([N+](=O)[O-])cc1 | 33.3 | 33.3 |  |  | 
COc1ccc2nc(NC(=O)N/N=C(\C)c3ccc([N+](=O)[O-])cc3)sc2c1 | 100 | 100 | Not Active | Not Active | 
O=C1NC(=O)C(c2ccccc2)(c2ccccc2)N1 [PHENYTOIN] | 100 | 100 | Not Active | Not Active | 
